Results: ChEMBL document CHEMBL4130563, “Structure-Based Design and Synthesis of New Estrane-Pyridine Derivatives as Cytochrome P450 (CYP) 1B1 Inhibitors” (ACS Med Chem Lett, 2017)
pIC50: −log10 of the molar value.

Assays:
CYP1B1 [1] = target: T1, CYP1B1 (Homo sapiens, UniProt Q16678); test: Inhibition of recombinant human CYP1B1 expressed in supersomes coexpressing P450 reductase at 0.3 uM using 7-ethyl-O-resorufin as substrate after 45 mins in presence of NADPH by fluorescence assay relative to control; settings: probe 7-ethyl-O-resorufin
T1 sequence (Q16678 whole entry): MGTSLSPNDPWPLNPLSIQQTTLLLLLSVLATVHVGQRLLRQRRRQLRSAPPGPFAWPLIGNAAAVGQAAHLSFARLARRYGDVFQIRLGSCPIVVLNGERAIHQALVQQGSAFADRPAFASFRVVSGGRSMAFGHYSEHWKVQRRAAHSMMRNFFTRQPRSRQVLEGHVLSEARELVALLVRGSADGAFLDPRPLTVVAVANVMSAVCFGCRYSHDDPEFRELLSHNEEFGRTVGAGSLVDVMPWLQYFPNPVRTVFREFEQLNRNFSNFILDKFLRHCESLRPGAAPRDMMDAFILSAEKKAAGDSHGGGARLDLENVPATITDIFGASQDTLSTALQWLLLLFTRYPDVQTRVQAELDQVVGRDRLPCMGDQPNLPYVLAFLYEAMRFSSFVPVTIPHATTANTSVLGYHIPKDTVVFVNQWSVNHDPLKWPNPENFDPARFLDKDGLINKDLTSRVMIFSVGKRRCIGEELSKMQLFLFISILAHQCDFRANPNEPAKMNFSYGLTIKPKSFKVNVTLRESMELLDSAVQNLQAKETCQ

Cytochrome P450 1B1 = target: T2, Cytochrome P450 1B1 (Homo sapiens, UniProt Q16678); test: Inhibition of recombinant human CYP1B1 expressed in supersomes coexpressing P450 reductase using 7-ethyl-O-resorufin as substrate after 45 mins in presence of NADPH by fluorescence assay
T2 sequence (Q16678 whole entry): T1 sequence (Q16678 whole entry)

Rattus norvegicus = test: AUC (0 to 24 hrs) in rat plasma assessed as 2-(3-pyridinyl)-3-hydroxy-estra-1,3,5(10)-trien-17-one level at 2 mg/kg, sc administered as single dose measured at 2 hrs post dose by LC-MS analysis; type: ADME, organism-based; set-up: dose 2 mg/kg, time < 24 hr, route subcutaneous; settings: in vivo
Outline: (§1)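 Rats given one subcutaneous injection of the 17β-alcohol parent at 2.0 mg/kg (0.66 mg in PG:DMSO 92:8). Plasma levels of the parent and of its 17-keto metabolite were followed over time. AUC (ng.h/mL) was calculated for each species and for the two combined.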

[2] = AUC (0 to 24 hrs) in rat plasma at 2 mg/kg, sc administered as single dose measured at 2 hrs post dose by LC-MS analysis; type: ADME, organism-based; set-up: time < 24 hr, dose 2 mg/kg, route subcutaneous; outline: as §1
CYP1B1 [3] = target: T1, CYP1B1; test: Potency index, ratio of alpha-naphthoflavone IC50 to compound IC50 for inhibition of recombinant human CYP1B1 expressed in supersomes coexpressing P450 reductase; settings: read-out: Ratio IC50
Outline: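 EROD assay on recombinant human CYP1B1 with NADPH as cofactor. Resorufin ethyl ether is the substrate, and conversion to resorufin is read by fluorescence.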

[4] = Drug uptake in rat plasma at 2 mg/kg, sc administered as single dose measured at 2 hrs post dose by LC-MS analysis; type: ADME, organism-based; outline: as §1
[5] = Drug metabolism in rat plasma assessed as 2-(3-pyridinyl)-3-hydroxy-estra-1,3,5(10)-trien-17-one formation at 2 mg/kg, sc administered as single dose measured at 2 hrs post dose by LC-MS analysis; type: ADME, organism-based; settings: in vivo; outline: as §1

SMILES	inhibition at 0.75 h, 0.3 µM (CYP1B1 [1]) [%]	other results
C[C@]12CC[C@@H]3c4ccc(S)cc4CC[C@H]3[C@@H]1CCC2=O	13.3	–
C[C@]12CC[C@@H]3c4ccc(-c5cccnc5)cc4CC[C@H]3[C@@H]1CC[C@@H]2O	19.6	–
C[C@]12CC[C@@H]3c4ccc(O)c(-c5ccncc5)c4CC[C@H]3[C@@H]1CC[C@@H]2O	20.9	–
C[C@]12CC[C@@H]3c4cc(-c5cccnc5)c(O)cc4CC[C@H]3[C@@H]1CC[C@@H]2O	85.4	pIC50 (Cytochrome P450 1B1): 7.96; AUC (Rattus norvegicus): 0.0332 µg·h/mL; AUC(0-t) at 24 h [2]: 0.0128 µg·h/mL; selectivity ratio (CYP1B1 [3]): 7.5; concentration at 2 h [4]: 4 ng/mL; Drug metabolism [5]: 7 ng/mL
C[C@]12CC[C@@H]3c4ccc(-c5cccnc5)cc4CC[C@H]3[C@@H]1CCC2=O	28.2	–
C[C@]12CC[C@@H]3c4ccc(O)c(-c5cccnc5)c4CC[C@H]3[C@@H]1CCC2=O	14	–
C[C@]12CC[C@@H]3c4cc(-c5cccnc5)c(O)cc4CC[C@H]3[C@@H]1CCC2=O	37.8	pIC50 (Cytochrome P450 1B1): 7.20
C[C@]12CC[C@@H]3c4ccc(-c5ccncc5)cc4CC[C@H]3[C@@H]1CCC2=O	6.1	–
C[C@]12CC[C@@H]3c4ccc(O)c(-c5ccncc5)c4CC[C@H]3[C@@H]1CCC2=O	16.9	–
C[C@]12CC[C@@H]3c4ccc(O)c(-c5cccnc5)c4CC[C@H]3[C@@H]1CC[C@@H]2O	28.9	–
C[C@]12CC[C@@H]3c4cc(-c5ccncc5)c(O)cc4CC[C@H]3[C@@H]1CC[C@@H]2O	87.4	pIC50 (Cytochrome P450 1B1): 7.49; selectivity ratio (CYP1B1 [3]): 2.5
C[C@]12CC[C@@H]3c4cc(-c5ccncc5)c(O)cc4CC[C@H]3[C@@H]1CCC2=O	21.3	pIC50 (Cytochrome P450 1B1): 6.92
C[C@]12CC[C@@H]3c4ccc(-c5ccncc5)cc4CC[C@H]3[C@@H]1CC[C@@H]2O	19.5	–
O=c1cc(-c2ccccc2)oc2c1ccc1ccccc12 [ALPHA-NAPHTHOFLAVONE]	94	–
C[C@]12CC[C@@H]3c4ccc(O)cc4CC[C@H]3[C@@H]1CC[C@@H]2O [ESTRADIOL]	12.4	–
